Measured values published in ChEMBL document CHEMBL1165965, “Synthesis and structure-activity relationships of 1,2,3,4-tetrahydropyrido[2,3-b]pyrazines as potent and selective inhibitors of the anaplastic lymphoma kinase” (Bioorg Med Chem, 2010).

Legend:
[1] = molecular target: MAP kinase-activated protein kinase 2 (Homo sapiens) (UniProt P49137); assay: Inhibition of MAPKAPK2 at 1 uM
[2] = molecular target: T1, MAP kinase-activated protein kinase 5 (Homo sapiens) (UniProt Q8IW41); assay: Inhibition of MAPKAPK5 at 1 uM
T1 sequence (whole entry): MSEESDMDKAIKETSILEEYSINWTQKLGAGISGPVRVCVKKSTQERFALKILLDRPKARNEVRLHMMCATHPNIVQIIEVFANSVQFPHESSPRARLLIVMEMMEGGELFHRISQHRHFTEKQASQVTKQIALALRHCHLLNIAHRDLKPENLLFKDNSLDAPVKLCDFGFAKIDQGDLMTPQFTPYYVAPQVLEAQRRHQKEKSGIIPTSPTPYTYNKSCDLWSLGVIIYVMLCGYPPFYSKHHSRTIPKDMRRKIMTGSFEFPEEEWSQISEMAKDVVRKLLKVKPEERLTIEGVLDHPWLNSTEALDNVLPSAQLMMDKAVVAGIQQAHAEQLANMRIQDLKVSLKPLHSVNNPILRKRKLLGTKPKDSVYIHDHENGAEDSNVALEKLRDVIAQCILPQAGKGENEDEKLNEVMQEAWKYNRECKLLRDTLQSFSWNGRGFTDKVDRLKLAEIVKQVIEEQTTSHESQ

[3] = molecular target: Myosin light chain kinase 2, skeletal/cardiac muscle (Homo sapiens) (UniProt Q9H1R3); assay: Inhibition of MYLK2 at 1 uM
[4] = molecular target: Serine/threonine-protein kinase NIM1 (Homo sapiens) (UniProt Q8IY84); assay: Inhibition of NIM1 at 1 uM
[5] = molecular target: Cyclin-dependent kinase 14 (Homo sapiens) (UniProt O94921); assay: Inhibition of PFTK1 at 1 uM
[6] = molecular target: Serine/threonine-protein kinase pim-2 (Homo sapiens) (UniProt Q9P1W9); assay: Inhibition of PIM2 at 1 uM
[7] = molecular target: Phosphatidylinositol 4-phosphate 5-kinase type-1 alpha (Homo sapiens) (UniProt Q99755); assay: Inhibition of PIP5K1A at 1 uM
[8] = molecular target: Serine/threonine-protein kinase SIK2 (Homo sapiens) (UniProt Q9H0K1); assay: Inhibition of SIK2 at 1 uM
[9] = molecular target: T2, TGF-beta receptor type-1 (Homo sapiens) (UniProt P36897); assay: Inhibition of TGFBR1 at 1 uM
T2 sequence (whole entry): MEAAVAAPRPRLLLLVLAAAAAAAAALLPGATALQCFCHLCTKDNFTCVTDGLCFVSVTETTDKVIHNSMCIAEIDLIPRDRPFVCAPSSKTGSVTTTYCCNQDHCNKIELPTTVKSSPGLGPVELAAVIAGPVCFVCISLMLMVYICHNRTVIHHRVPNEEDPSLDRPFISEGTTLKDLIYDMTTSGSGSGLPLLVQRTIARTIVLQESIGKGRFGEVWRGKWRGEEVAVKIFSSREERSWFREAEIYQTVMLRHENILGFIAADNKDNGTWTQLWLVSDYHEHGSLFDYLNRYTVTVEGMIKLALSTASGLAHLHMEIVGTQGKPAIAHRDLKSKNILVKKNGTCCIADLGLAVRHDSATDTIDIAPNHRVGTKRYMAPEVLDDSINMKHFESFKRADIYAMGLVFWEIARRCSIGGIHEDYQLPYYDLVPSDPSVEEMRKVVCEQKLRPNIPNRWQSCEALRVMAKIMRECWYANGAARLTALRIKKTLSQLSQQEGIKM

[10] = molecular target: Non-receptor tyrosine-protein kinase TYK2 (Homo sapiens) (UniProt P29597); assay: Inhibition of TYK2 JH2 pseudokinase domain at 1 uM
[11] = molecular target: Serine/threonine-protein kinase 32C (Homo sapiens) (UniProt Q86UX6); assay: Inhibition of YANK3 at 1 uM
[12] = molecular target: Epithelial discoidin domain-containing receptor 1 (Homo sapiens) (UniProt Q08345); assay: Inhibition of DDR1 at 1 uM
Summary of the method: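 Single-concentration screen using Ambit Bioscience KINOMEscan technology across a panel of 250–400 kinases. Per-kinase inhibition from this screen was summarized as S(90), the fraction of kinases inhibited by more than 90%.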

[13] = test system: Epidermal growth factor receptor (Homo sapiens), P00533 [L858R,T790M]; assay: Inhibition of EGFR L858R, T790M mutant at 1 uM; assay type: protein assay
[14] = molecular target: T3, Mitogen-activated protein kinase 15 (Homo sapiens) (UniProt Q8TD08); assay: Inhibition of ERK8 at 1 uM
T3 sequence (whole entry): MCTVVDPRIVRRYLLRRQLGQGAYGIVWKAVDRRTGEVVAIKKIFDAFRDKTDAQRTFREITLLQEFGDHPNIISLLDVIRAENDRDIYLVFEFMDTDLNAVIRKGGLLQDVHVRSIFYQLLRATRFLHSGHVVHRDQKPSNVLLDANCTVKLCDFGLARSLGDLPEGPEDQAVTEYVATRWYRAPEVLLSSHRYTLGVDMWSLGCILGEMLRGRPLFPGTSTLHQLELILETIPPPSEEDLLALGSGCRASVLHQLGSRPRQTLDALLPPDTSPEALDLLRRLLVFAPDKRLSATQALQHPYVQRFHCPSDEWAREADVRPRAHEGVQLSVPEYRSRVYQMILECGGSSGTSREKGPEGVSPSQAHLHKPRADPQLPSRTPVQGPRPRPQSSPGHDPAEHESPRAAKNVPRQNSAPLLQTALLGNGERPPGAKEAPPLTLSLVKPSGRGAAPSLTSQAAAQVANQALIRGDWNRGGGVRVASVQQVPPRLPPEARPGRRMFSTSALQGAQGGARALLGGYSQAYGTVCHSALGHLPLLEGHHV

[15] = molecular target: Tyrosine-protein kinase Fyn (Homo sapiens) (UniProt P06241); assay: Inhibition of FYN at 1 uM
Summary of the method: (§1)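 Single-concentration screen on the Ambit KINOMEscan platform, run against a panel of 250–400 kinases. Per-kinase inhibition was also summarized as S(90), the fraction of kinases inhibited by more than 90%.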

[16] = molecular target: Glycogen synthase kinase-3 beta (Homo sapiens) (UniProt P49841); assay: Inhibition of GSK3B at 1 uM; summary of the method: as §1
[17] = molecular target: Homeodomain-interacting protein kinase 1 (Homo sapiens) (UniProt Q86Z02); assay: Inhibition of HIPK1 at 1 uM; summary of the method: as §1

Measured: inhibition

Myosin light chain kinase 2, skeletal/cardiac muscle (Homo sapiens), sequence (Q9H1R3 whole entry): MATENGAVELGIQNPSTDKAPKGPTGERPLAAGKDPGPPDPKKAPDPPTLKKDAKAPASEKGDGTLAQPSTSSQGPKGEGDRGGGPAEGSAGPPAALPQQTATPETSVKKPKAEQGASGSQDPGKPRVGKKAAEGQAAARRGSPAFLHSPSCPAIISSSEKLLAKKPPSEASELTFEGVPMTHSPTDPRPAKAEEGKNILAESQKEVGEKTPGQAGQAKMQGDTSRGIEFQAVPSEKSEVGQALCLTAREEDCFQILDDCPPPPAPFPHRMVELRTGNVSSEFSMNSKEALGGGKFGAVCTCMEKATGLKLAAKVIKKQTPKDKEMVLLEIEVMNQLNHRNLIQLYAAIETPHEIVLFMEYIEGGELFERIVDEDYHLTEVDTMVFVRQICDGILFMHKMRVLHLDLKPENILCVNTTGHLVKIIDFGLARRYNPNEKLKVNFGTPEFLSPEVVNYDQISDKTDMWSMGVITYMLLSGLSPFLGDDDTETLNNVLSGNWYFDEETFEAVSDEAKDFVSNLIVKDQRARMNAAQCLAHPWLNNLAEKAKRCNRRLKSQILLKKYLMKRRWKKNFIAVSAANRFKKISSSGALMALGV
Serine/threonine-protein kinase SIK2 (Homo sapiens), sequence (Q9H0K1 whole entry, looked up): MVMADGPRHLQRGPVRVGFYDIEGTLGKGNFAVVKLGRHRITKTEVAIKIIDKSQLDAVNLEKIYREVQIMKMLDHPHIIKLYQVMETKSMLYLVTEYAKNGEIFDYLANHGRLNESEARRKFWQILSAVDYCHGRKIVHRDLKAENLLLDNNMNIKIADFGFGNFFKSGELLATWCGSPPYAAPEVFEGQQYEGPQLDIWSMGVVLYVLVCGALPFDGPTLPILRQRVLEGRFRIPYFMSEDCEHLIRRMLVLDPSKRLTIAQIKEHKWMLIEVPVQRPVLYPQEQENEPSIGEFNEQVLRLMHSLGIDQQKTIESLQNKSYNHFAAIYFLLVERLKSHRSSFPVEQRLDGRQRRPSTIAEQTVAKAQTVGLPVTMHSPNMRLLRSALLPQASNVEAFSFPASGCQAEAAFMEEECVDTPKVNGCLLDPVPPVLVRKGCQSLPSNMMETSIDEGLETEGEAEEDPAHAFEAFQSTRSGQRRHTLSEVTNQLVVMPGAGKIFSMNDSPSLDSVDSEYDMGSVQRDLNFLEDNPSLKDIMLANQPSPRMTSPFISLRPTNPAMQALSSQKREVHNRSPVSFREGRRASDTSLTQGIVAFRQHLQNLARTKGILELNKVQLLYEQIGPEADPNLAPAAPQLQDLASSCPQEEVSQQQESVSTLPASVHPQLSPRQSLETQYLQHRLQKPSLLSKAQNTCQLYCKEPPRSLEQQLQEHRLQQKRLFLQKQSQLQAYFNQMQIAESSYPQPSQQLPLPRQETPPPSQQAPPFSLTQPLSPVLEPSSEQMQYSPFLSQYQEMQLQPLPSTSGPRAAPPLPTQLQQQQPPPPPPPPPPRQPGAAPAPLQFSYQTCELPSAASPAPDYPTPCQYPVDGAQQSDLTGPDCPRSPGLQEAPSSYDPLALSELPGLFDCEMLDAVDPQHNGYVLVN
Serine/threonine-protein kinase pim-2 (Homo sapiens), sequence (Q9P1W9 whole entry, looked up): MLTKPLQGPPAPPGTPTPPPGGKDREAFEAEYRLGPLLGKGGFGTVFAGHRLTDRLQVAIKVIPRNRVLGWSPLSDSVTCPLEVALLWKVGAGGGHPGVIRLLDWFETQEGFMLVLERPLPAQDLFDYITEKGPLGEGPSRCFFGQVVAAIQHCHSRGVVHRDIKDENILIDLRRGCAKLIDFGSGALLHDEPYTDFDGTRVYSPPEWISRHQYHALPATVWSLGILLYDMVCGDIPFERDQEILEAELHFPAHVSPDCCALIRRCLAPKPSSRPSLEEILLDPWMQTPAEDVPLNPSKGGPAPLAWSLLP
Tyrosine-protein kinase Fyn (Homo sapiens), sequence (P06241 2-537 limits assumed): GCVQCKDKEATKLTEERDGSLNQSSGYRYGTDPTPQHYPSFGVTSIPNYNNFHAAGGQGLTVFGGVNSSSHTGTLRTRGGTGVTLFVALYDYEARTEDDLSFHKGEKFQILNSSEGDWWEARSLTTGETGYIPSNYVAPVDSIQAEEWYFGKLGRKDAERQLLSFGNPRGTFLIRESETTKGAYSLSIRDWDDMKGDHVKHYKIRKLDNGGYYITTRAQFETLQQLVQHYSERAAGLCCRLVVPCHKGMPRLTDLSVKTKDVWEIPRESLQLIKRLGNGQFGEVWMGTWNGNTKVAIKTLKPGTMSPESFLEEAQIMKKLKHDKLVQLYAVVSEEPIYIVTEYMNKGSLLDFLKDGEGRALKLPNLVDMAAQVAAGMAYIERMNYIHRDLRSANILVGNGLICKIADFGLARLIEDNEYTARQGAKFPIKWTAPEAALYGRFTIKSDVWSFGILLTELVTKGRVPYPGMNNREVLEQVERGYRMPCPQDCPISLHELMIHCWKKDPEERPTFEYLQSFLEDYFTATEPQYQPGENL
Glycogen synthase kinase-3 beta (Homo sapiens), sequence (P49841 whole entry, looked up): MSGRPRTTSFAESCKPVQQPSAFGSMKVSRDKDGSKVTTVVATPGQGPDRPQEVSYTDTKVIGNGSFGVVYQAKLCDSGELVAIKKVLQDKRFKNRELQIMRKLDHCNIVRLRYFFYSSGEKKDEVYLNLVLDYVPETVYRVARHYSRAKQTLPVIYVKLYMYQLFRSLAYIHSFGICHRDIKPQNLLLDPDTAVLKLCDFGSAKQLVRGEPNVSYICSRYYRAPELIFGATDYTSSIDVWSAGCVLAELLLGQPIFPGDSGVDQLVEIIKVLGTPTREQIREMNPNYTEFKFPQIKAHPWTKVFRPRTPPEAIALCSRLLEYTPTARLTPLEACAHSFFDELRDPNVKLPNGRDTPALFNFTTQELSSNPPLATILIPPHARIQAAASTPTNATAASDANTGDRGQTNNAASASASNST
MAP kinase-activated protein kinase 2 (Homo sapiens), sequence (P49137 whole entry, looked up): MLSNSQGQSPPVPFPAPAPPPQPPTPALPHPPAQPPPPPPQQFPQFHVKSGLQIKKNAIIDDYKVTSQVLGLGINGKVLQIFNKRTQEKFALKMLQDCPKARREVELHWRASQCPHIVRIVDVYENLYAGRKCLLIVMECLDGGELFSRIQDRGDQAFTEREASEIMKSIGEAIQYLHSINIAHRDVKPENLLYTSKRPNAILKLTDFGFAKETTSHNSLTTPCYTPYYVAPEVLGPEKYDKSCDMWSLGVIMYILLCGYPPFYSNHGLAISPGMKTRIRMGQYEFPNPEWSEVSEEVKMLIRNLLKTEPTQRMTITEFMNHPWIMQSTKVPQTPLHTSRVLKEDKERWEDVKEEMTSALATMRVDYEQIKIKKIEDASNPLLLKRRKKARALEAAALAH
Serine/threonine-protein kinase 32C (Homo sapiens), sequence (Q86UX6 whole entry, the tested form may be a part): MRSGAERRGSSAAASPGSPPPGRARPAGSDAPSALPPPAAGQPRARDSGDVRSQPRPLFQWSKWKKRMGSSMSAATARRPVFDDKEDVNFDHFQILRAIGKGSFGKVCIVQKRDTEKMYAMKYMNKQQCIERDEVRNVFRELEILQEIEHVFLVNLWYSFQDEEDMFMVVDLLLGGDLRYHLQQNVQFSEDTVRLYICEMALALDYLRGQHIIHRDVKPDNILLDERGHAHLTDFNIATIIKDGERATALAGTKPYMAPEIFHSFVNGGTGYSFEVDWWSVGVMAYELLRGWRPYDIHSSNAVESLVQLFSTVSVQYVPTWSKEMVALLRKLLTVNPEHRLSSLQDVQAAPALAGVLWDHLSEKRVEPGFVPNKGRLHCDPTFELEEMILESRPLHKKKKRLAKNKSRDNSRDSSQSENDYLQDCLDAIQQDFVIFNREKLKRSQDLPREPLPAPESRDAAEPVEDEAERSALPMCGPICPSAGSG
Epithelial discoidin domain-containing receptor 1 (Homo sapiens), sequence (Q08345 whole entry, the tested form may be a part): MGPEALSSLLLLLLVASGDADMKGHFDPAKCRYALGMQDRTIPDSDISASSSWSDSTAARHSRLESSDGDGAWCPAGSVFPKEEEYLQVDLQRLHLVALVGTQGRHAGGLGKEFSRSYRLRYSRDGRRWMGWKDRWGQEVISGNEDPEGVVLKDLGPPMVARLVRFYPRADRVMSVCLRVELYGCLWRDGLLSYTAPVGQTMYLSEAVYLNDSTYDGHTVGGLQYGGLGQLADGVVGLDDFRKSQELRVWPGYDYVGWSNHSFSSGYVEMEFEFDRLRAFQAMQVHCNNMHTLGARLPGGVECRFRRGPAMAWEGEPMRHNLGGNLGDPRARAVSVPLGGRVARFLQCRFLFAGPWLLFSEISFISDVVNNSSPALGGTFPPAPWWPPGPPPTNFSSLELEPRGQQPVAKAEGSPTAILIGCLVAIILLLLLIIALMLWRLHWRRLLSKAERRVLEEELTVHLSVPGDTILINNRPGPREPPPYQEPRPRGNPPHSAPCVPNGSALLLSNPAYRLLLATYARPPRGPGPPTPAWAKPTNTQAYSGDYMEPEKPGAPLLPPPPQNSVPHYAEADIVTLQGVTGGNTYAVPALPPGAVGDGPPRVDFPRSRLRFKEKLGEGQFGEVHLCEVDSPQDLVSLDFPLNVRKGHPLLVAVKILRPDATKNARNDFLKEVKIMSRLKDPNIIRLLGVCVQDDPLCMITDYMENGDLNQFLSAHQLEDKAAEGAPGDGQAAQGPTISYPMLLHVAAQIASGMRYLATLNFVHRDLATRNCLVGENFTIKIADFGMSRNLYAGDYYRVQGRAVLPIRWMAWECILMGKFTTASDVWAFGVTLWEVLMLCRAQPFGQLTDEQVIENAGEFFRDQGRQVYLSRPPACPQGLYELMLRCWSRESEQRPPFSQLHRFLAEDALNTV
Serine/threonine-protein kinase NIM1 (Homo sapiens), sequence (Q8IY84 whole entry): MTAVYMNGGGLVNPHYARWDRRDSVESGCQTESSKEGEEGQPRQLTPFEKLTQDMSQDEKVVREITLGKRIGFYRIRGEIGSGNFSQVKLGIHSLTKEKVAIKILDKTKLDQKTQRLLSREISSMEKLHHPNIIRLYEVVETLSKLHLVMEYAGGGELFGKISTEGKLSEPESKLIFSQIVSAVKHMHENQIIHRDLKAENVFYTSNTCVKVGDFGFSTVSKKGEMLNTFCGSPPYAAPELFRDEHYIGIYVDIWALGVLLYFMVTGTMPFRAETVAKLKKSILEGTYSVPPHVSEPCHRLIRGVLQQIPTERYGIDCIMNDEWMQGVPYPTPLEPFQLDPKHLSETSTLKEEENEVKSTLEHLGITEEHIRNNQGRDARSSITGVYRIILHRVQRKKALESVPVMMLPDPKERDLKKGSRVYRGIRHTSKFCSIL

CC(=O)N1CCN(c2cc(-c3cnc4c(c3)N(Cc3cc(Cl)ccc3C(F)(F)F)CCN4)ccn2)CC1
< 50%: all assays above
